Assay [1] deals with Staphylococcus aureus. The assay can be described thus: Antibacterial activity against Staphylococcus aureus RN4220 NRS107 after 20 hrs by broth microdilution assay. Format: functional. Conditions: RN4220 NRS107, 20 h. Background: Dilution methods test growth across graded concentrations, often in twofold steps.
For assay [2], the system named is Staphylococcus aureus. As to the kind of experiment: Antibacterial activity against methicillin-resistant Staphylococcus aureus NRS123 (USA400) after 20 hrs by broth microdilution assay. Format: functional.
The subject of assay [3] is Staphylococcus aureus. As to the kind of experiment: Antibacterial activity against methicillin-resistant Staphylococcus aureus USA300 NRS384 after 20 hrs by broth microdilution assay. Type of assay: functional. The note with it: USA300 NRS384, 20 h.
The subject of assay [4] is Staphylococcus aureus. As to the kind of experiment: Antibacterial activity against vancomycin-resistant Staphylococcus aureus isolate 10 after 20 hrs by broth microdilution assay. Type of assay: functional. Conditions: isolate 10, 20 h.
Assay [5] relates to Staphylococcus aureus. The assay can be described thus: Bactericidal activity against Staphylococcus aureus RN4220 NRS107 incubated for 20 hrs followed by replating on tryptic soy agar plates and further incubated for 18 hrs by broth microdilution assay. Format: functional.
The subject of assay [6] is Staphylococcus aureus. As to the kind of experiment: Bactericidal activity against methicillin-resistant Staphylococcus aureus NRS123 (USA400) incubated for 20 hrs followed by replating on tryptic soy agar plates and further incubated for 18 hrs by broth microdilution assay. Type of assay: functional.
Assay [7] has as its system Staphylococcus aureus. The assay can be described thus: Bactericidal activity against methicillin-resistant Staphylococcus aureus USA300 NRS384 incubated for 20 hrs followed by replating on tryptic soy agar plates and further incubated for 18 hrs by broth microdilution assay. Format: functional.
Assay [8] deals with Staphylococcus aureus. The assay can be described thus: Bactericidal activity against vancomycin-resistant Staphylococcus aureus isolate 10 incubated for 20 hrs followed by replating on tryptic soy agar plates and further incubated for 18 hrs by broth microdilution assay. Type of assay: functional. An outline of the steps: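 From MIC wells without visible growth, an aliquot was spotted onto Tryptic soy agar and incubated at 37 °C for at least 18 h; MBC = lowest concentration inhibiting 99.9% of bacterial growth.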

Assay [9] relates to Bacillus subtilis. As to the kind of experiment: Inhibition of cell wall biosynthesis in Bacillus subtilis assessed as induction of large bulges formation at 37.5 ug/ml incubated for 2 hrs by FM-4-64 staining based assay. Format: functional, organism-based. In short, it runs like this:
(§1)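 B. subtilis was grown in LB at 37 °C to OD600 ~0.2, then treated for 2 h with or without the osmotic stabiliser MSM. Cells were stained with FM 4-64 (1 µg/mL, membranes), DAPI (1 µg/mL, DNA) and SYTOX Green (1 µg/mL, lysis). Morphology was scored by deconvolution fluorescence microscopy against untreated cells.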

The subject of assay [10] is Bacillus subtilis. As to the kind of experiment: Inhibition of cell wall biosynthesis in Bacillus subtilis assessed as induction of formation of misshapen cells at 37.5 ug/ml incubated for 2 hrs by FM-4-64 staining based assay. Type of assay: functional, organism-based. In short, it runs like this:
as §1

Assay [11] relates to Staphylococcus aureus. As to the kind of experiment: Bactericidal activity against methicillin-resistant Staphylococcus aureus USA100 NRS382 incubated for 20 hrs followed by replating on tryptic soy agar plates and further incubated for 18 hrs by broth microdilution assay. Format: functional.
Assay [12] concerns Staphylococcus aureus. The assay can be described thus: Bactericidal activity against methicillin-resistant Staphylococcus aureus USA200 NRS383 incubated for 20 hrs followed by replating on tryptic soy agar plates and further incubated for 18 hrs by broth microdilution assay. Type of assay: functional.
Assay [13] has as its system Staphylococcus aureus. The assay can be described thus: Bactericidal activity against vancomycin-resistant Staphylococcus aureus isolate 4 incubated for 20 hrs followed by replating on tryptic soy agar plates and further incubated for 18 hrs by broth microdilution assay. Type of assay: functional.
Assay [14] has as its system Bacillus subtilis. The assay can be described thus: Inhibition of cell wall biosynthesis in Bacillus subtilis assessed as induction of large bulges formation at 1.875 ug/ml incubated for 2 hrs by FM-4-64 staining based assay. Type of assay: functional, organism-based. An outline of the steps: (§2)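 B. subtilis grown in LB at 37 °C to OD600 ~0.2, then treated with or without the osmotic stabiliser MSM for 2 h; stained with FM 4-64 (1 µg/mL, membranes), DAPI (1 µg/mL, DNA) and SYTOX Green (1 µg/mL, lysis); imaged by deconvolution fluorescence microscopy.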

Assay [15] deals with Bacillus subtilis. As to the kind of experiment: Inhibition of cell wall biosynthesis in Bacillus subtilis assessed as induction of formation of misshapen cells at 1.875 ug/ml incubated for 2 hrs by FM-4-64 staining based assay. Format: functional, organism-based. An outline of the steps:
as §2

The test system of assay [16] is Staphylococcus aureus. As to the kind of experiment: Antibacterial activity against vancomycin-resistant Staphylococcus aureus isolate 4 after 20 hrs by broth microdilution assay. Type of assay: functional. The note with it: isolate 4, 20 h.

Values after ≈ are worked out from the molar mass of the structure shown. Active and inactive are the calls of the source.

What is called MIC is the smallest concentration in the dilution series that meets the test's criterion for growth inhibition. Read a high MIC as a need for much substance. A word on the MBC: it is the lowest tested concentration that kills the bacteria rather than only halting them. A lower MBC goes with greater bactericidal potency. `CCCCc1ccc(-c2nc(C)c(-c3cnc(NN)s3)s2)cc1`: the minimum inhibitory concentration (MIC) in the assay on Staphylococcus aureus [1] was 16 µg/mL (≈ 46.4 µM); against Staphylococcus aureus [2], 16 µg/mL (≈ 46.4 µM); against Staphylococcus aureus [3], 16 µg/mL (≈ 46.4 µM); in the assay with Staphylococcus aureus [4], more than 64 µg/mL. The minimal bactericidal concentration (MBC) against Staphylococcus aureus [5] was 32 µg/mL (≈ 92.9 µM); against Staphylococcus aureus [6], 16 µg/mL (≈ 46.4 µM); against Staphylococcus aureus [7] it was 16 µg/mL (≈ 46.4 µM); in the assay with Staphylococcus aureus [8] it was more than 64 µg/mL.

On to `CCCCc1ccc(-c2nc(C)c(-c3cnc(N)s3)s2)cc1`, for which the MIC against Staphylococcus aureus [2], in the assay on Staphylococcus aureus [3] and against Staphylococcus aureus [4] was more than 64 µg/mL throughout. The MBC with Staphylococcus aureus [6], in the assay with Staphylococcus aureus [7] and with Staphylococcus aureus [8] was more than 64 µg/mL throughout.

`N[C@@H]1CONC1=O`: the inhibition entry in the assay on Bacillus subtilis [9] and with Bacillus subtilis [10] was “Active” in each case.

For the compound `Cc1nc(-c2ccc(-c3ccccc3)cc2)sc1-c1cnc(N)s1`, the minimal inhibitory concentration (MIC) against Staphylococcus aureus [2], against Staphylococcus aureus [3] and against Staphylococcus aureus [4] was more than 64 µg/mL each time. Also, the minimum bactericidal concentration (MBC) against Staphylococcus aureus [6], with Staphylococcus aureus [7] and in the assay on Staphylococcus aureus [8] was more than 64 µg/mL in each case.

For `CC(=O)NC[C@H]1CN(c2ccc(N3CCOCC3)c(F)c2)C(=O)O1` [LINEZOLID], the MBC in the assay with Staphylococcus aureus [5] was found to be 32 µg/mL (≈ 94.9 µM); with Staphylococcus aureus [6], 32 µg/mL (≈ 94.9 µM); with Staphylococcus aureus [11] it was 16 µg/mL (≈ 47.4 µM); against Staphylococcus aureus [12], 32 µg/mL (≈ 94.9 µM); against Staphylococcus aureus [7], 16 µg/mL (≈ 47.4 µM); against Staphylococcus aureus [13], 8 µg/mL (≈ 23.7 µM). Moreover, the minimal bactericidal concentration (MBC) in the assay on Staphylococcus aureus [8] turned out to be 16 µg/mL (≈ 47.4 µM).

As to `Cc1onc(-c2ccccc2)c1C(=O)N[C@@H]1C(=O)N2[C@@H]1SC(C)(C)[C@@H]2C(=O)O`, the inhibition result with Bacillus subtilis [14] and in the assay on Bacillus subtilis [15] was “Active” each time.

As for `Cc1nc(-c2ccc(-c3ccccc3)cc2)sc1-c1cnc(NC(=N)N)s1`, the MIC was 16 µg/mL (≈ 40.9 µM) in the assay with Staphylococcus aureus [1]; 16 µg/mL (≈ 40.9 µM) in the assay on Staphylococcus aureus [2]; 8 µg/mL (≈ 20.4 µM) in the assay with Staphylococcus aureus [3]; 8 µg/mL (≈ 20.4 µM) against Staphylococcus aureus [16]; 8 µg/mL (≈ 20.4 µM) against Staphylococcus aureus [4]. The MBC in the assay with Staphylococcus aureus [5] amounted to 32 µg/mL (≈ 81.7 µM); with Staphylococcus aureus [6] it was 16 µg/mL (≈ 40.9 µM); in the assay with Staphylococcus aureus [7] it was 16 µg/mL (≈ 40.9 µM); with Staphylococcus aureus [13], 8 µg/mL (≈ 20.4 µM); in the assay on Staphylococcus aureus [8], 8 µg/mL (≈ 20.4 µM).

`CCCCc1ccc(-c2nc(C)c(-c3cnc(-c4cccnc4)s3)s2)cc1`: the MIC against Staphylococcus aureus [1] was 16 µg/mL (≈ 40.9 µM); in the assay with Staphylococcus aureus [2] it was 16 µg/mL (≈ 40.9 µM); against Staphylococcus aureus [3] it was 16 µg/mL (≈ 40.9 µM); against Staphylococcus aureus [16], more than 64 µg/mL; against Staphylococcus aureus [4], more than 64 µg/mL. For the same compound, the minimum bactericidal concentration (MBC) is 32 µg/mL (≈ 81.7 µM) in the assay on Staphylococcus aureus [5]; 16 µg/mL (≈ 40.9 µM) in the assay on Staphylococcus aureus [6]; 16 µg/mL (≈ 40.9 µM) with Staphylococcus aureus [7]; more than 64 µg/mL against Staphylococcus aureus [13]; more than 64 µg/mL against Staphylococcus aureus [8].

Values taken from ChEMBL document CHEMBL4130411, “Arylthiazole antibiotics targeting intracellular methicillin-resistant Staphylococcus aureus (MRSA) that interfere with bacterial cell wall synthesis” (Eur J Med Chem, 2017).
